Data taken from ChEMBL document CHEMBL3351861, “New synthetic sulfone derivatives inhibit growth, adhesion and the leucine arylamidase APE2 gene expression of Candida albicans in vitro” (2015).
≈ marks a conversion by molar mass, not a printed value.

How the values were obtained:
[1] = test system: Candida albicans; assay: Antifungal activity against Candida albicans CAI4 expressing delta-cph1/delta-efg1 (EFG1) gene assessed as growth inhibition at 0.25 ug/ml by CLSI M27-A3 method; assay type: functional; settings: read-out: GI
Procedure, shortened: (§1)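 CLSI M27-A3 broth microdilution in RPMI, read after 48 h. Strains pre-grown 18 h in YEPD at 30°C. Final inoculum 0.5×10^2–2.5×10^3 cells/ml. Two-fold dilutions in RPMI came from a 1600 µg/ml stock in water with 9% DMSO; final DMSO was 0.09%. OD405 read, % inhibition = 100 − (CTW−SCW)/(GCW−SCW). Triplicate on three occasions, mean±SD.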

[2] = test system: Candida albicans; assay: Antifungal activity against Candida albicans CAI4 expressing delta-cph1 gene assessed as growth inhibition at by CLSI M27-A3 method; assay type: functional
[3] = test system: Candida albicans; assay: Antifungal activity against Candida albicans CAI4 expressing delta-cph1 (CPH1) gene assessed as growth inhibition at by CLSI M27-A3 method; assay type: functional
[4] = test system: Candida albicans; assay: Antifungal activity against Candida albicans CAI4 expressing delta-cph1/delta-efg1 gene assessed as growth inhibition at by CLSI M27-A3 method; assay type: functional
[5] = test system: Candida albicans; assay: Antifungal activity against Candida albicans CAI4 expressing delta-cph1/delta-efg1 (EFG1) gene assessed as growth inhibition at by CLSI M27-A3 method; assay type: functional
[6] = test system: Candida albicans; assay: Inhibition of cell adhesion of compound pre-treated Candida albicans 90028 to human Caco2 cells assessed as cell adhesion level at 16 ug/ml pre-incubated for 18 hrs by colony counting method (reference value: 1.58 +/- 0.67%); assay type: functional, Caco-2; parameters: scale not given: the % may be the effect or the level left
[7] = test system: Candida albicans; assay: Antifungal activity against Candida albicans CAI4 expressing delta-cph1 gene assessed as growth inhibition at 16 ug/ml by CLSI M27-A3 method; assay type: functional; settings: read-out: GI; procedure, shortened: as §1
[8] = test system: Candida albicans; assay: Antifungal activity against Candida albicans CAI4 expressing delta-cph1 (CPH1) gene assessed as growth inhibition at 16 ug/ml by CLSI M27-A3 method; assay type: functional; settings: read-out: GI; procedure, shortened: as §1
[9] = test system: Candida albicans; assay: Antifungal activity against Candida albicans CAI4 expressing delta-efg1 gene assessed as growth inhibition at 16 ug/ml by CLSI M27-A3 method; assay type: functional; settings: read-out: GI
Procedure, shortened: (§2)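 CLSI M27-A3 broth microdilution in RPMI. Final inoculum 0.5×10^2 to 2.5×10^3 cells/ml. Seven two-fold concentrations from 0.25 to 16 µg/ml, with DMSO held at 0.09% (v/v) in all wells. Compound-free growth controls and sterility controls are run for each strain. […] Triplicate on three occasions.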

[10] = test system: Candida albicans; assay: Antifungal activity against Candida albicans CAI4 expressing delta-efg1 (EFG1) gene assessed as growth inhibition at 16 ug/ml by CLSI M27-A3 method; assay type: functional; settings: read-out: GI; procedure, shortened: as §1
[11] = test system: Candida albicans; assay: Antifungal activity against Candida albicans 90028 assessed as growth inhibition at 2 ug/ml by CLSI M27-A3 method; assay type: functional; settings: read-out: GI; procedure, shortened: as §1
[12] = test system: Candida albicans; assay: Antifungal activity against Candida albicans CAI4 expressing delta-cph1 gene assessed as growth inhibition at 2 ug/ml by CLSI M27-A3 method; assay type: functional; settings: read-out: GI; procedure, shortened: as §1
[13] = test system: Candida albicans; assay: Antifungal activity against Candida albicans CAI4 expressing delta-efg1 (EFG1) gene assessed as growth inhibition at 2 ug/ml by CLSI M27-A3 method; assay type: functional; settings: read-out: GI; procedure, shortened: as §1
[14] = test system: Candida albicans; assay: Antifungal activity against Candida albicans CAI4 expressing delta-cph1/delta-efg1 (EFG1) gene assessed as growth inhibition at 2 ug/ml by CLSI M27-A3 method; assay type: functional; settings: read-out: GI; procedure, shortened: as §1
[15] = test system: Candida albicans; assay: Antifungal activity against Candida albicans CAI4 expressing delta-cph1 (CPH1) gene assessed as growth inhibition at 1 ug/ml by CLSI M27-A3 method; assay type: functional; settings: read-out: GI; procedure, shortened: as §1
[16] = test system: Candida albicans; assay: Antifungal activity against Candida albicans CAI4 expressing delta-efg1 gene assessed as growth inhibition at 1 ug/ml by CLSI M27-A3 method; assay type: functional; settings: read-out: GI; procedure, shortened: as §2
[17] = test system: Candida albicans; assay: Antifungal activity against Candida albicans CAI4 expressing delta-cph1/delta-efg1 (EFG1) gene assessed as growth inhibition at 1 ug/ml by CLSI M27-A3 method; assay type: functional; settings: read-out: GI; procedure, shortened: as §1
[18] = test system: Candida albicans; assay: Antifungal activity against Candida albicans CAI4 expressing delta-cph1/delta-efg1 (EFG1) gene assessed as growth inhibition at 0.5 ug/ml by CLSI M27-A3 method; assay type: functional; settings: read-out: GI; procedure, shortened: as §1
[19] = test system: Candida albicans; assay: Antifungal activity against Candida albicans 90028 assessed as growth inhibition at 0.25 ug/ml by CLSI M27-A3 method; assay type: functional; settings: read-out: GI; procedure, shortened: as §1
[20] = test system: Candida albicans; assay: Inhibition of cell adhesion of compound pre-treated Candida albicans CAI4 expressing delta-cph1 (CPH1) gene to human Caco2 cells assessed as cell adhesion level at 16 ug/ml pre-incubated for 18 hrs by colony counting method (reference value: 5.37 +/- 12.4%); assay type: functional, Caco-2; parameters: scale not given: the % may be the effect or the level left
[21] = test system: Candida albicans; assay: Inhibition of cell adhesion of compound pre-treated Candida albicans CAI4 expressing delta-efg1/delta-cph1 gene to human Caco2 cells assessed as cell adhesion level at 16 ug/ml pre-incubated for 18 hrs by colony counting method (reference value: 1.22 +/- 0.78%); assay type: functional, Caco-2; parameters: scale not given: the % may be the effect or the level left
[22] = test system: Candida albicans; assay: Inhibition of cell adhesion of compound pre-treated Candida albicans CAI4 expressing delta-efg1 (EFG1) gene to human Caco2 cells assessed as cell adhesion level at 16 ug/ml pre-incubated for 18 hrs by colony counting method (reference value: 2.6 +/- 2.33%); assay type: functional, Caco-2; parameters: scale not given: the % may be the effect or the level left
[23] = test system: Candida albicans; assay: Inhibition of cell adhesion of compound pre-treated Candida albicans CAI4 expressing delta-cph1/delta-efg1 (EFG1) gene to human Caco2 cells assessed as cell adhesion level at 16 ug/ml pre-incubated for 18 hrs by colony counting method (reference value: 1.24 +/- 1.06%); assay type: functional, Caco-2; parameters: scale not given: the % may be the effect or the level left
[24] = test system: Candida albicans; assay: Inhibition of cell adhesion of compound pre-treated Candida albicans CAI4 expressing delta-cph1 gene to human Caco2 cells assessed as cell adhesion level at 8 ug/ml pre-incubated for 18 hrs by colony counting method (reference value: 1.6 +/- 0.65%); assay type: functional, Caco-2; parameters: scale not given: the % may be the effect or the level left
[25] = test system: Candida albicans; assay: Inhibition of cell adhesion of compound pre-treated Candida albicans CAI4 expressing delta-cph1/delta-efg1 (EFG1) gene to human Caco2 cells assessed as cell adhesion level at 8 ug/ml pre-incubated for 18 hrs by colony counting method (reference value: 1.24 +/- 1.06%); assay type: functional, Caco-2; parameters: scale not given: the % may be the effect or the level left
[26] = test system: Candida albicans; assay: Inhibition of cell adhesion of compound pre-treated Candida albicans CAI4 expressing delta-efg1 gene to human Caco2 cells assessed as cell adhesion level at 4 ug/ml pre-incubated for 18 hrs by colony counting method (reference value: 2.1 +/- 3.52%); assay type: functional, Caco-2; parameters: scale not given: the % may be the effect or the level left
[27] = test system: Candida albicans; assay: Inhibition of cell adhesion of compound pre-treated Candida albicans CAI4 expressing delta-efg1/delta-cph1 gene to human Caco2 cells assessed as cell adhesion level at 4 ug/ml pre-incubated for 18 hrs by colony counting method (reference value: 1.22 +/- 0.78%); assay type: functional, Caco-2; parameters: scale not given: the % may be the effect or the level left
[28] = test system: Candida albicans; assay: Inhibition of cell adhesion of compound pre-treated Candida albicans CAI4 expressing delta-cph1 (CPH1) gene to human Caco2 cells assessed as cell adhesion level at 2 ug/ml pre-incubated for 18 hrs by colony counting method (reference value: 5.37 +/- 12.4%); assay type: functional, Caco-2; parameters: scale not given: the % may be the effect or the level left
[29] = test system: Candida albicans; assay: Inhibition of cell adhesion of compound pre-treated Candida albicans CAI4 expressing delta-efg1 gene to human Caco2 cells assessed as cell adhesion level at 2 ug/ml pre-incubated for 18 hrs by colony counting method (reference value: 2.1 +/- 3.52%); assay type: functional, Caco-2; parameters: scale not given: the % may be the effect or the level left

O=[N+]([O-])c1cc(S(=O)(=O)C(Cl)(Cl)Br)ccc1Cl
inhibition of growth at 0.25 µg/mL [1]: 96.5% | MIC90 [2]: 16 µg/mL (≈ 41.7 µM) | MIC90 [3]: 16 µg/mL (≈ 41.7 µM) | MIC90 [4]: 16 µg/mL (≈ 41.7 µM) | MIC90 [5]: 16 µg/mL (≈ 41.7 µM) | Activity [6]: 0.68% | inhibition of growth at 16 µg/mL [7]: 99.6% | inhibition of growth at 16 µg/mL [8]: 99.8% | inhibition of growth at 16 µg/mL [9]: 99.6% | inhibition of growth at 16 µg/mL [10]: 99.5% | inhibition of growth at 2 µg/mL [11]: 98.9% | inhibition of growth at 2 µg/mL [12]: 98.9% | inhibition of growth at 2 µg/mL [13]: 99.3% | inhibition of growth at 2 µg/mL [14]: 99.3% | inhibition of growth at 1 µg/mL [15]: 98.7% | inhibition of growth at 1 µg/mL [16]: 98.5% | inhibition of growth at 1 µg/mL [17]: 98.9% | inhibition of growth at 0.5 µg/mL [18]: 98.8% | inhibition of growth at 0.25 µg/mL [19]: 98.6% | Activity [20]: 0.48% | Activity [21]: 0.43% | Activity [22]: 0.77% | Activity [23]: 0.75% | Activity [24]: 0.35% | Activity [25]: 1.26% | Activity [26]: 1.14% | Activity [27]: 1.02% | Activity [28]: 2.38% | Activity [29]: 0.9%

O=[N+]([O-])c1cc(S(=O)(=O)C(Cl)Cl)ccc1Cl
inhibition of growth at 0.25 µg/mL [1]: 98.8% | MIC90 [2]: 16 µg/mL (≈ 52.5 µM) | MIC90 [3]: 16 µg/mL (≈ 52.5 µM) | MIC90 [4]: 16 µg/mL (≈ 52.5 µM) | MIC90 [5]: 16 µg/mL (≈ 52.5 µM) | Activity [6]: 1.19% | inhibition of growth at 16 µg/mL [7]: 99.6% | inhibition of growth at 16 µg/mL [8]: 99.4% | inhibition of growth at 16 µg/mL [9]: 99.5% | inhibition of growth at 16 µg/mL [10]: 99.2% | inhibition of growth at 2 µg/mL [11]: 99.5% | inhibition of growth at 2 µg/mL [12]: 99% | inhibition of growth at 2 µg/mL [13]: 98.1% | inhibition of growth at 2 µg/mL [14]: 99.2% | inhibition of growth at 1 µg/mL [15]: 98.8% | inhibition of growth at 1 µg/mL [16]: 99.4% | inhibition of growth at 1 µg/mL [17]: 99% | inhibition of growth at 0.5 µg/mL [18]: 99% | inhibition of growth at 0.25 µg/mL [19]: 99.1% | Activity [20]: 2.28% | Activity [21]: 0.42% | Activity [22]: 0.79% | Activity [23]: 1.68% | Activity [24]: 0.8% | Activity [25]: 2.24% | Activity [26]: 0.97% | Activity [27]: 0.36% | Activity [28]: 1.43% | Activity [29]: 1.1%

NNc1ccc(S(=O)(=O)C(Cl)(Br)Br)cc1[N+](=O)[O-]
inhibition of growth at 0.25 µg/mL [1]: 72% | MIC90 [2]: 4 µg/mL (≈ 9.45 µM) | MIC90 [3]: 4 µg/mL (≈ 9.45 µM) | MIC90 [4]: 4 µg/mL (≈ 9.45 µM) | MIC90 [5]: 4 µg/mL (≈ 9.45 µM) | Activity [6]: 1.6% | inhibition of growth at 16 µg/mL [7]: 100% | inhibition of growth at 16 µg/mL [8]: 99.8% | inhibition of growth at 16 µg/mL [9]: 100% | inhibition of growth at 16 µg/mL [10]: 99.8% | inhibition of growth at 2 µg/mL [11]: 99.6% | inhibition of growth at 2 µg/mL [12]: 100% | inhibition of growth at 2 µg/mL [13]: 99.1% | inhibition of growth at 2 µg/mL [14]: 99.3% | inhibition of growth at 1 µg/mL [15]: 98.8% | inhibition of growth at 1 µg/mL [16]: 99.5% | inhibition of growth at 1 µg/mL [17]: 98.8% | inhibition of growth at 0.5 µg/mL [18]: 98.8% | inhibition of growth at 0.25 µg/mL [19]: 17% | Activity [20]: 0.78% | Activity [21]: 2.25% | Activity [22]: 0.89% | Activity [23]: 1.5% | Activity [24]: 0.56% | Activity [25]: 0.75% | Activity [26]: 0.69% | Activity [27]: 2.74% | Activity [28]: 1.86% | Activity [29]: 1.32%
